Values after ≈ are worked out from the molar mass of the structure shown. Active and inactive are the calls of the source. No cut-off for these calls is given here.

A word on the MIC: it is the lowest concentration that inhibits growth of the organism.

The subject of series [1] is Trypanosoma cruzi. In words: Antitrypanosomal activity against bloodstream forms of Trypanosoma cruzi infected in C3H/He mouse assessed as parasitologic cures at 200 mg/kg, po administered 4 times a day through gavage starting 3 days post challenge for 5 successive days relative to control. Further details: dose 200 mg/kg. It is filed as functional, organism-based. The gist of the method:
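Male C3H/He mice were infected ip with 2×10^3 bloodstream T. cruzi forms (Brazilian strain). Compound was given orally at 200 mg/kg four times daily for 5 days, then followed for parasitemia, survival and body weight.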

Series [2] relates to Mus musculus. In words: Toxicity in C3H/He mouse infected with bloodstream forms of Trypanosoma cruzi assessed as weight loss at 200 mg/kg, po qid administered 4 times a day through gavage starting 3 days post challenge for 5 successive days. Particulars: in vivo, 72 h.
Series [3] relates to Trypanosoma cruzi. Put plainly: Antitrypanosomal activity against bloodstream forms of Trypanosoma cruzi by in vitro assay. It is filed as functional. Particulars: for MIC: Trypanosoma cruzi. In short, it runs like this:
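Serial dilution in liquid culture in Warren's medium. Read-outs are the minimum inhibitory concentration (MIC) and the minimum lethal concentration (MLC), both in μg/ml.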

Series [4] has as its system Trypanosoma cruzi. In words: Antitrypanosomal activity against bloodstream forms of Trypanosoma cruzi infected in C3H/He mouse assessed as parasitologic cures at 100 mg/kg, po bid administered through gavage starting 3 days post challenge for 5 successive days relative to control. It is filed as functional, organism-based. Further details: dose 100 mg/kg. The gist of the method:
(§1)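 Male C3H/He mice were infected ip with 2×10^3 bloodstream forms of a Brazilian T. cruzi strain. Compounds were micronized to 0.5-2.0 μ and suspended in 0.9% NaCl, 1.0% Na-CMC, 0.5% Tween 80 and 0.05% antifoam B, dosed at 0.01 ml/2 g body weight. Groups of seven got 100 mg/kg by gavage twice daily for 5 days, starting day 3 postinfection, with untreated controls.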

Series [5] has as its system Trypanosoma cruzi. In words: Antitrypanosomal activity against bloodstream forms of Trypanosoma cruzi infected in C3H/He mouse assessed as increase in mean survival time at 100 mg/kg, po bid administered through gavage starting 3 days post challenge for 5 successive days relative to control. It is filed as functional. The settings on record: for survival at 100 mg/kg: Trypanosoma cruzi, po, 72 h. In short, it runs like this: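 Male C3H/He mice infected ip with 2×10^3 bloodstream T. cruzi (Brazilian strain). Compound micronized to 0.5-2.0 μ and suspended in 0.9% NaCl, 1.0% Na carboxymethylcellulose, 0.5% Tween 80, 0.05% antifoam B; given at 100 mg/kg (0.01 ml/2 g) by gavage twice daily for 5 days from day 3 post-infection; groups of 7. Value is percent IMST over untreated controls; Student's t test.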

Series [6] relates to Mus musculus. In words: Toxicity in C3H/He mouse infected with bloodstream forms of Trypanosoma cruzi assessed as weight loss at 100 mg/kg, po bid administered through gavage starting 3 days post challenge for 5 successive days. It is filed as organism-based. More on the design: dose 100 mg/kg, route oral. The settings on record: in vivo, 72 h. The gist of the method:
as §1

Series [7] concerns Trypanosoma cruzi. In words: Antitrypanosomal activity against bloodstream forms of Trypanosoma cruzi infected in C3H/He mouse assessed as increase in mean survival time at 100 mg/kg, ip bid starting 3 days post challenge for 5 successive days relative to control. Particulars: 72 h, route intraperitoneal. The format is functional. The gist of the method:
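Infection: ip inoculation of 2×10^3 bloodstream forms of a Brazilian T. cruzi strain into male C3H/He mice. Compound given by intraperitoneal route, 100 mg/kg twice daily. Value is percent increase in mean survival time beyond untreated controls, taken from mortality records; significance by Student's t test.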

On to `Cc1cc(N/N=C/c2ccc([N+](=O)[O-])o2)n2nccc2n1`, for which the outcome with Trypanosoma cruzi [1] and with Trypanosoma cruzi [4] was inactive. Moreover, the Activity entry in the series with Mus musculus [2] is given as “Toxic”; in the series on Mus musculus [6] it was “Non-toxic”. For the same compound, the MLC in the series on Trypanosoma cruzi [3] was 10 µg/mL (≈ 34.9 µM). Further, inhibition of growth in the series on Trypanosoma cruzi [3] (MIC) required 10 µg/mL (≈ 34.9 µM). Also, the survival at 100 mg/kg in the series with Trypanosoma cruzi [5] came out at 63.4%.
In the series on Trypanosoma cruzi [3], `Cc1cc(N/N=C/c2ccc([N+](=O)[O-])o2)n2ncc(-c3ccc(Cl)cc3)c2n1` registered an MLC of 3.2 µg/mL (≈ 8.06 µM) and an MIC of 1 µg/mL (≈ 2.52 µM). In addition, in the series with Trypanosoma cruzi [7], the survival at 100 mg/kg was found to be 20.5%. Moreover, the Activity result in the series on Mus musculus [6] was “Non-toxic”.
Take `Cc1cc(N/N=C/c2ccc([N+](=O)[O-])o2)n2ncc(-c3ccccc3)c2n1`: in the series on Trypanosoma cruzi [3], the MLC amounted to 1 µg/mL (≈ 2.76 µM) and the MIC is below 1 µg/mL. In addition, in the series on Mus musculus [6], the Activity result is on record as “Non-toxic”.
In the series on Trypanosoma cruzi [3], `Cc1cc(N/N=C/c2ccc([N+](=O)[O-])o2)n2ncc(S(=O)(=O)O)c2n1` showed an MLC of 100 µg/mL (≈ 273 µM) and a minimal inhibitory concentration (MIC) above 10 µg/mL. Besides, the survival at 100 mg/kg in the series on Trypanosoma cruzi [5] was found to be 9%. Also, the Activity entry with Mus musculus [6] is given as “Non-toxic”.
With `Cc1nc(N/N=C/c2ccc([N+](=O)[O-])o2)n2nc(-c3ccccc3)cc2n1`, in the series with Trypanosoma cruzi [3], the MLC worked out at 3.2 µg/mL (≈ 8.81 µM) and the MIC is 1 µg/mL (≈ 2.75 µM). Besides, in the series with Trypanosoma cruzi [5], the survival at 100 mg/kg worked out at 24.9%.
In the series with Trypanosoma cruzi [3], `O=[N+]([O-])c1ccc(/C=N/Nc2cc(Cl)nc3nccn23)o1` gave an MLC of 100 µg/mL (≈ 326 µM) and an MIC of 10 µg/mL (≈ 32.6 µM). Also, the survival at 100 mg/kg in the series with Trypanosoma cruzi [5] was found to be 4.4%.
In the series with Trypanosoma cruzi [3], `Cc1cc(N/N=C/c2ccc([N+](=O)[O-])o2)n2ncc(S(=O)(=O)[O-])c2n1.[Na+]` returned an MLC above 100 µg/mL and an MIC above 100 µg/mL. In the series with Trypanosoma cruzi [5], the Survival was found to be 8.5%. The Activity result in the series with Mus musculus [6] is reported as “Non-toxic”.
In the series with Trypanosoma cruzi [3], `Cc1cc(N/N=C/c2ccc([N+](=O)[O-])o2)n2ncc(Br)c2n1` came in with an MLC above 100 µg/mL and an MIC of 100 µg/mL (≈ 274 µM). In the series with Trypanosoma cruzi [5], the survival at 100 mg/kg worked out at 21.9%. Besides, the Activity entry in the series with Mus musculus [6] was “Non-toxic”.
On to `O=[N+]([O-])c1ccc(/C=N/Nc2ccnc3ccnn23)o1`, for which, in the series with Trypanosoma cruzi [3], the MLC came out at 10 µg/mL (≈ 36.7 µM) and the MIC was 10 µg/mL (≈ 36.7 µM). For the same compound, the survival at 100 mg/kg in the series on Trypanosoma cruzi [5] was below 1%. In addition, the Activity result with Mus musculus [6] was “Non-toxic”.
In the series with Trypanosoma cruzi [3], `Cc1cc(N/N=C/c2ccc([N+](=O)[O-])o2)n2ccnc2n1` registered an MLC above 100 µg/mL and an MIC above 100 µg/mL.
In the series with Trypanosoma cruzi [3], `CCOC(=O)c1cnn2c(N/N=C/c3ccc([N+](=O)[O-])o3)cc(C)nc12` gave an MLC of 10 µg/mL (≈ 27.9 µM) and an MIC of 10 µg/mL (≈ 27.9 µM). Further, the survival at 100 mg/kg in the series with Trypanosoma cruzi [5] is 1.3%. In addition, in the series on Mus musculus [6], the Activity result is reported as “Non-toxic”.
As for `O=[N+]([O-])c1ccc(/C=N/Nc2cc(Cl)nc3c(Cl)cnn23)o1`, in the series with Trypanosoma cruzi [3], the MLC amounted to 10 µg/mL (≈ 29.3 µM) and the MIC came to 10 µg/mL (≈ 29.3 µM). Besides, the survival at 100 mg/kg in the series on Trypanosoma cruzi [5] was determined as 14.6%. In addition, in the series on Mus musculus [6], the Activity entry is “Non-toxic”.
As for `Cc1cc(N/N=C/c2ccc([N+](=O)[O-])o2)n2ncnc2n1`, in the series with Trypanosoma cruzi [3], the MLC was above 100 µg/mL and the minimum inhibitory concentration (MIC) was above 100 µg/mL. Moreover, in the series on Trypanosoma cruzi [5], the survival at 100 mg/kg came to 4.3%.
In the series with Trypanosoma cruzi [3], `O=[N+]([O-])c1ccc(/C=N/Nc2cc(Cl)nc3ccnn23)o1` displayed an MLC of 1 µg/mL (≈ 3.26 µM) and an MIC below 1 µg/mL. Further, the survival at 100 mg/kg in the series on Trypanosoma cruzi [5] was determined as 36.3%. Besides, the Activity entry in the series on Mus musculus [6] is “Non-toxic”.

For the origin of these results see ChEMBL document CHEMBL3272042, “Novel heterocyclic nitrofurfural hydrazones. In vivo antirypanosomal activity” (J Med Chem, 1976).
